Compound activity: PubChem BioAssay, several laboratories
STAT1 inh – STAT1 signaling inhibitors, primary screen, cell-based, HTS, luciferase reporter | NIH 3T3 STAT1-luciferase reporter, IFN-gamma, luminescence | inhibition, % at 5.5 µM | hit rate 0.35% among 200,000 | AID 920, 2007;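 active = inhibition above a set limit, the mean inhibition across all tested compounds plus 3 SD, cut at about 34% in these data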;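 note: 0% = IFN-gamma with DMSO and 100% = IFN-gamma with 300 µM nifuroxazide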
STAT3 blocker – IL-6 driven STAT3 reporter inhibitors, primary screen, U3A cells, luciferase, luminescence, MLSCN library; AID 862, 2007; IL-6 STAT3-luciferase reporter; host cell line lacks STAT1; inhibition, % at 5.5 µM; hit rate 0.89% among 190,000;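 active = inhibition above the mean inhibition across all screened compounds plus 3 SD, cut at about 44% in these data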;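 note: 0% = DMSO only wells and 100% = 100 µM nifuroxazide control wells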
STAT3 activator – IL-6 driven STAT3 reporter potentiators, primary screen, U3A cells, luciferase, luminescence, MLSCN library. activation (% of control), % at 5.6 µM. hit rate 0.91% among 190,000. IL-6 STAT3-luciferase reporter; 100% = signal with IL-6 EC80 alone;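 active = activation above the screen-wide mean of compound activation plus 3 SD, cut at about 130% in these data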;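 note: 0% = background luminescence of wells with medium and substrate only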
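Assay system – human STAT1-deficient U3A cells with stable STAT3-luciferase reporter · Also added – IL-6 (33 ng/mL) · Schedule – compound 1 h, then IL-6 6 h at 37 °C · Technique – reporter luminescence signal · Evaluation – % activation versus median of IL-6-stimulated wells · Benchmarks – IL-6-only wells as 100% reference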
APP 5'UTR act – activators of APP 5'UTR luciferase reporter, primary screen, SH-SY5Y cells | AID 1276, 2008 | SH-SY5Y APP 5'UTR luciferase reporter, luminescence; zero percent = DMSO vehicle wells | activation, % at 2 µM | hit rate 1% among 190,000;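 active = activation above a set limit, based on mean plus 3 SD of controls, cut at about 140% in these data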
STAT1 act – STAT1 signaling activators, primary screen, cell-based, HTS, luciferase reporter; AID 932, 2007; hit rate 2.6% among 200,000; NIH 3T3 STAT1-luciferase reporter, IFN-gamma, luminescence; 100% = IFN-gamma alone, no compound; activation (% of control), % at 5.5 µM;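 active = activation above the screen-wide mean activation plus 3 SD, cut at about 130% in these data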;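 note: raw ratio to IFN-gamma control signal so 100% means no change and 0% no light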
NF-kB expr up – activators of NF-kB expression in neurons, primary screen, cell-based, HTS; human neuronal cells, NF-kB reporter expression; active compounds read high; fold change at 12.5 µM; hit rate 1.6% among 190,000; AID 1239, 2008; in the data active = fold change above about 3.3
Starred values were filed as active, the others as inactive. Only some compounds are listed: those with a hit (about 4.9% of all), similar ones and a draw of the others.

CCOc1cc(C2CC(=O)c3c(ccc4ccccc34)N2)ccc1O (configuration not stated) was read as STAT1 inh -5.3, STAT3 blocker 2.9, STAT3 activator 104.1, APP 5'UTR act -6.7, STAT1 act 104.8 and NF-kB expr up 0.9.
COc1cc(/C=N/NC(=O)c2cc(-c3cccn3C)n[nH]2)cc(OC)c1OC was read as STAT1 inh 1.0, STAT3 blocker -31.8, STAT3 activator 134.3*, APP 5'UTR act -11.2, STAT1 act 99.1 and NF-kB expr up 0.53.
For Cc1cc(C(=O)Nc2cccc(C(=O)O)c2)c(C)o1 the results were STAT1 inh 9.8, STAT3 blocker -17.2, STAT3 activator 112.7, APP 5'UTR act 12.4, STAT1 act 91.0 and NF-kB expr up 1.23.
`O=[N+]([O-])c1cc(Cl)ccc1-c1nc(-c2ccccc2)no1` gave STAT1 inh -98.8, STAT3 blocker -5.9, STAT3 activator 102.9, APP 5'UTR act 121.7, STAT1 act 187.9* and NF-kB expr up 13.3*.
`Cc1cccc(-n2ncc3c(NCCN4CCOCC4)ncnc32)c1` gave STAT1 inh -8.1, STAT3 blocker -2.0, STAT3 activator 108.0, APP 5'UTR act 23.2, STAT1 act 107.4 and NF-kB expr up 0.84.
`Cc1ccc2nc(SCC(=O)c3c(C)[nH]c4ccccc34)[nH]c2c1` gave STAT1 inh -3.5, STAT3 blocker 12.7, STAT3 activator 92.2, APP 5'UTR act 2.7, STAT1 act 103.1 and NF-kB expr up 0.89.
Screening Cn1cccc1C(=O)C(=O)Nc1cc(Cl)cc(Cl)c1 returned STAT1 inh -25.0, STAT3 blocker -7.8, STAT3 activator 107.3, APP 5'UTR act 21.5, STAT1 act 122.3 and NF-kB expr up 2.14.
Cc1cc2nc(-c3ccc(SCC(=O)Nc4ccc(S(=O)(=O)NC5CC5)cc4)nc3)[nH]c2cc1C was read as STAT1 inh -52.5, STAT3 blocker 12.2, STAT3 activator 91.8, APP 5'UTR act 131.5, STAT1 act 146.9* and NF-kB expr up 5.93*.
`CCOC(=O)N1CCN(CC(=O)Nc2c(C(=O)OC)[nH]c3ccccc23)CC1` gave STAT1 inh 1.0, STAT3 blocker -2.2, STAT3 activator 105.0, APP 5'UTR act 13.2, STAT1 act 99.1 and NF-kB expr up 1.04.
For CC(C)(C)OC(=O)N/N=C/c1ccc(Br)cc1 the results were STAT1 inh -51.7, STAT3 blocker 7.4, STAT3 activator 100.9, APP 5'UTR act 129.3, STAT1 act 148.9* and NF-kB expr up 4.47*.
For CN(C)c1ccc(/C=C2\CCCCC2=O)cc1 the results were STAT1 inh -23.2, STAT3 blocker -6.0, STAT3 activator 100.7, APP 5'UTR act 159.9*, STAT1 act 121.1 and NF-kB expr up 4.19*.
`CCOc1cc(/C=C(\C#N)C(N)=O)ccc1OCc1c(C)no[n+]1[O-]` gave STAT1 inh 6.9, STAT3 blocker 17.6, STAT3 activator 93.0, APP 5'UTR act -3.0, STAT1 act 92.1 and NF-kB expr up 1.14.
For CCc1ccc2nc(NC(=O)CCCc3cccs3)sc2c1 the results were STAT1 inh -19.7, STAT3 blocker -14.7, STAT3 activator 110.6, STAT1 act 118.1 and NF-kB expr up 1.88.
Screening CN(C)/C=N/c1cnc(C(=O)c2ccc(Cl)cc2)n1C returned STAT1 inh -50.5, STAT3 blocker 5.4, STAT3 activator 103.0, APP 5'UTR act 19.2, STAT1 act 146.0* and NF-kB expr up 3.84*.
For COc1ccc(C(=O)Nc2ccc(Cl)cn2)cc1Cl the results were STAT1 inh -43.1, STAT3 blocker 8.9, STAT3 activator 94.6, APP 5'UTR act 92.0, STAT1 act 139.5* and NF-kB expr up 2.86.
`Cc1cc(C)c2cc3c(N)c(C(=O)N4CCOCC4)sc3nc2c1` gave STAT1 inh -51.0, STAT3 blocker 3.3, STAT3 activator 102.2, APP 5'UTR act 85.8, STAT1 act 143.5* and NF-kB expr up 0.93.
COc1ccc(C(=O)Nc2ccc(/C(C)=N/NC(=O)c3ccccc3O)cc2)cc1OC was read as STAT1 inh -32.4, STAT3 blocker 0.3, STAT3 activator 102.9, APP 5'UTR act 13.1, STAT1 act 129.3* and NF-kB expr up 0.77.
For O=C(COc1ncnc2ccccc12)c1ccc2c(c1)OCCO2 the results were STAT1 inh -45.2, STAT3 blocker 13.0, STAT3 activator 90.8, APP 5'UTR act 170.7*, STAT1 act 142.0* and NF-kB expr up 3.79*.
`CCCC(=O)Nc1ccc2oc(-c3cncc(Br)c3)nc2c1` gave STAT1 inh -44.5, STAT3 blocker 15.8, STAT3 activator 92.1, APP 5'UTR act 127.8, STAT1 act 139.1* and NF-kB expr up 3.4*.
Screening O=C(Nc1ccccc1O)c1ccc(NS(=O)(=O)c2cccc3cccnc23)cc1 returned STAT1 inh 5.6, APP 5'UTR act 46.7, STAT1 act 93.7 and NF-kB expr up 11.8*.
C/C(=N\NC(=O)c1c(Br)c(C)nn1C)c1ccc(NC(=O)c2ccoc2C)cc1 was read as STAT1 inh -21.8, STAT3 blocker 2.0, STAT3 activator 99.4, APP 5'UTR act -12.4, STAT1 act 119.8 and NF-kB expr up 1.01.
CCC(=O)Nc1cc(-c2cc3ccccc3oc2=O)ccc1OC was read as STAT1 inh -22.5, STAT3 blocker 3.0, STAT3 activator 101.5, APP 5'UTR act 78.0, STAT1 act 117.7 and NF-kB expr up 0.93.
For O=C(Nc1ccccn1)c1csc2c1CCCC2 the results were STAT1 inh -43.0, STAT3 blocker 3.3, STAT3 activator 100.1, APP 5'UTR act 132.6, STAT1 act 137.4* and NF-kB expr up 3.91*.
`O=C(O)c1cc2c(s1)-c1ccccc1CC2` gave STAT1 inh -3.0, STAT3 blocker -11.6, STAT3 activator 107.4, APP 5'UTR act 15.8, STAT1 act 102.7 and NF-kB expr up 0.98.
Screening Cc1nc2c(-c3ccccc3)c[nH]n2c(=O)c1Cc1ccccc1 returned STAT1 inh -46.0, STAT3 blocker -7.1, STAT3 activator 106.8, APP 5'UTR act 92.5, STAT1 act 141.5* and NF-kB expr up 1.06.
Screening CC(CCc1ccccc1)NC(=O)CCNC(=O)Cn1ccc2ccccc2c1=O (configuration not stated) returned STAT1 inh -2.9, STAT3 blocker -0.7, STAT3 activator 101.9, APP 5'UTR act 11.6, STAT1 act 100.3 and NF-kB expr up 1.07.
Screening COc1cccc(C2Nc3cc(Cl)c(S(N)(=O)=O)cc3S(=O)(=O)N2)c1 (configuration not stated) returned STAT1 inh 6.4, STAT3 blocker 7.6, STAT3 activator 92.5, APP 5'UTR act -3.2, STAT1 act 94.2 and NF-kB expr up 1.18.
